According to article PMC4627538 (Journal of Diabetes Investigation, 2015):
Bridge positions count the residues as written; N and C are the ends. Ends that are not written are not given here.

Legend:
[1] = tested on: background proteins (BSA and anti-MGAM antibodies); assay: Phage ELISA, binding of phage clones to background
How it was run: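 Wells coated overnight at 4°C with anti-MGAM antibodies (5 µg/mL) in PBS, blocked 90 min at room temperature with 2% BSA/PBS, with no MGAM added. 5×10^9 pfu of each phage clone in 0.05% PBST incubated 60 min, then washed five times with 0.1% PBST. Bound phage detected with HRP anti-M13 monoclonal antibody and TMB at A450. Triplicates, mean ± SD.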

[2] = tested on: maltase glucoamylase (MGAM); assay: Phage ELISA, binding of phage clones to MGAM; parameters: species or system rat; conditions: displayed on phage, judged from ELISA signals, Figure 1

**Q.** With “CGHHHRDYC (disulfide 1-9 (inferred)) [C2]” as the sequence, how does the “binding of phage clones to background proteins” value [1] read?
**A.** lower background binding

**Q.** And the “affinity towards the target (MGAM), comparison between phage clones” value [2]?
**A.** higher affinity towards the target than those obtained with specific elution

**Q.** For “CTHYGFRGC (disulfide 1-9 (inferred)) [C1]”, which “binding of phage clones to background proteins” value [1] is on record?
**A.** lower background binding

**Q.** What about the “affinity towards the target (MGAM), comparison between phage clones” value [2] of the same sequence?
**A.** higher affinity towards the target than those obtained with specific elution
